Test results taken from ChEMBL document CHEMBL3621151, “Orally bioavailable Syk inhibitors with activity in a rat PK/PD model” (Bioorg Med Chem Lett, 2015).
Calls of active or inactive are those of the source. The rule behind the calls is not given here.

Key:
Rattus norvegicus [1] = experiment: Dose normalized Cmax in Sprague-Dawley rat at 1 mg/kg, iv and 3 mg/kg, po administered as cassette dosing; assay type: ADME, organism-based; conditions: in vivo
Summary of the method: (§1)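 Cassette dosing in Sprague Dawley rats: iv 1 mg/kg in NMP/PEG200 (3:7) and po 3 mg/kg in CMC/water/Tween (0.5:99:0.5). Dose-normalized values are marked as such.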

[2] = Mean residence time in Sprague-Dawley rat at 1 mg/kg, iv and 3 mg/kg, po administered as cassette dosing; assay type: ADME, organism-based; conditions: in vivo; summary of the method: as §1
[3] = target: T1, Tyrosine-protein kinase SYK (Homo sapiens, UniProt P43405)
[4] = target: T1, Tyrosine-protein kinase SYK; experiment: Inhibition of Syk in anti-igM stimulated human Ramos B cells assessed as phospho-BLNK level preincubated for 30 mins followed by anti-IgM stimulation measured after 15 mins by flow cytometric analysis; assay type: cell-based
[5] = target: T1, Tyrosine-protein kinase SYK; experiment: Inhibition of Syk in anti-CD32 stimulated CD14+ human monocytes in presence of 90% human blood assessed as phospho-SLP76 level preincubated for 30 mins followed by anti-CD32 stimulation measured after 5 mins by flow cytometric analysis
[6] = Volume of distribution at steady state in Sprague-Dawley rat at 1 mg/kg, iv and 3 mg/kg, po administered as cassette dosing; assay type: ADME, organism-based; conditions: in vivo, read-out: Vdss; summary of the method: as §1
Liver microsome [7] = experiment: Drug metabolism in human liver microsomes assessed as lactam hydroxylation; assay type: ADME
Rattus norvegicus [8] = experiment: Dose normalized AUC in Sprague-Dawley rat at 3 mg/kg, po administered as cassette dosing; assay type: ADME, organism-based; conditions: in vivo; summary of the method: as §1
Aurora kinase A = target: T2, Aurora kinase A (Homo sapiens, UniProt O14965); experiment: Inhibition of aurora A kinase (unknown origin) by enzymatic assay
T2 sequence (O14965 whole entry): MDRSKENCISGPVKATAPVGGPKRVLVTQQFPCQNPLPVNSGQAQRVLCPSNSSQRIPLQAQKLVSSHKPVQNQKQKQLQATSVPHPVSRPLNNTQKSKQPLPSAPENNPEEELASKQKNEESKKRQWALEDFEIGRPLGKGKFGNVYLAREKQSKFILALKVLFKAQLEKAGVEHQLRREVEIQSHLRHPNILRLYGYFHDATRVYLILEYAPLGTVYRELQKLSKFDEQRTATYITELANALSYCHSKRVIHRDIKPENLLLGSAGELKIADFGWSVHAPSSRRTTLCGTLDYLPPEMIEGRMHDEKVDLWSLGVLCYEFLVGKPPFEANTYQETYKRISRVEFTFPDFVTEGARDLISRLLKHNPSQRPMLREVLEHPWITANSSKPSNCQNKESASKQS

Liver microsome [9] = experiment: Drug metabolism in human liver microsomes assessed as pyrazole N-demethylation; assay type: ADME
Liver microsome [10] = experiment: Drug metabolism in human liver microsomes assessed as pyrazole hydroxylation; assay type: ADME
Liver microsome [11] = experiment: Drug metabolism in rat liver microsomes assessed as lactam hydroxylation; assay type: ADME
Liver microsome [12] = experiment: Drug metabolism in rat liver microsomes assessed as pyrazole hydroxylation; assay type: ADME
[13] = Protein binding in human; assay type: ADME, organism-based; conditions: plasma, read-out: PB (converted)
[14] = Solubility in pH 6.8 solution; assay type: physicochemical
[15] = Oral bioavailability in Sprague-Dawley rat at 3 mg/kg administered as cassette dosing; assay type: ADME, organism-based; conditions: in vivo; summary of the method: as §1
Liver microsome [16] = experiment: Drug metabolism in rat liver microsomes assessed as pyrazole N-demethylation; assay type: ADME
[17] = Clearance in Sprague-Dawley rat at 1 mg/kg, iv and 3 mg/kg, po administered as cassette dosing; assay type: ADME, organism-based; conditions: in vivo; summary of the method: as §1
[18] = Half life in rat liver microsomes; assay type: ADME
[19] = Drug uptake in Lewis rat blood at 3 mg/kg, po measured after 8 hrs; assay type: ADME, organism-based; conditions: read-out: Drug uptake
Summary of the method: (§2)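 Lewis rats were given a single oral dose of 3 mg/kg. Blood was sampled at 2, 4, 8 and 24 h for compound levels. Ex vivo, peripheral blood monocytes were stimulated through FcγR with anti-CD32 antibody, and SLP76 phosphorylation was quantified as % pSLP76.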

Liver = experiment: Drug level in rat liver at 1 mg/kg, iv; assay type: ADME, organism-based; conditions: in vivo
Summary of the method: (§3)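 Rats received a single iv dose of 1 mg/kg. Compound concentrations were measured in blood, liver and kidney and expressed as ng/g.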

Salmonella typhimurium = experiment: Toxicity in Salmonella typhimurium by Ames test; assay type: organism-based; conditions: salmonella enterica subsp. enterica serovar typhimurium
Aurora kinase B = Aurora kinase B (Homo sapiens, UniProt Q96GD4); experiment: Inhibition of aurora B kinase (unknown origin) by cell based assay
Chain of Aurora kinase B (Q96GD4 whole entry): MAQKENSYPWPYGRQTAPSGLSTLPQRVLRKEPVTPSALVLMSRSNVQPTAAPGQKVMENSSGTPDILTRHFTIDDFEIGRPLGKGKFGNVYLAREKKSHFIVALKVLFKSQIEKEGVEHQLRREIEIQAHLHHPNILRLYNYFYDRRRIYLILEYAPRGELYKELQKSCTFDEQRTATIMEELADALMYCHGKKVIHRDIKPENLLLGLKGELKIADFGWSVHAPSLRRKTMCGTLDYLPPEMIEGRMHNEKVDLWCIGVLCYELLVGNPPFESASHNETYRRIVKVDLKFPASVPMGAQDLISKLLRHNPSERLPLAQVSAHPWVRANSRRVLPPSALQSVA

Blood = experiment: Drug level in rat blood at 1 mg/kg, iv; assay type: ADME, organism-based; conditions: in vivo; summary of the method: as §3
Rattus norvegicus [20] = experiment: In vivo inhibition of Syk in Lewis rat assessed as reduction in antiCD32-antibody-induced SLP76 phosphorylation in peripheral blood monocytes at 3 mg/kg, po measured after 24 hrs relative to vehicle-treated control; assay type: functional, organism-based; summary of the method: as §2
Kidney = experiment: Drug level in rat kidney at 1 mg/kg, iv; assay type: ADME, organism-based; conditions: in vivo; summary of the method: as §3
Rattus norvegicus [21] = experiment: In vivo inhibition of Syk in Lewis rat assessed as reduction in antiCD32-antibody-induced SLP76 phosphorylation in peripheral blood monocytes at 3 mg/kg, po measured after 4 hrs relative to vehicle-treated control; assay type: functional; summary of the method: as §2
Rattus norvegicus [22] = experiment: In vivo inhibition of Syk in Lewis rat assessed as reduction in antiCD32-antibody-induced SLP76 phosphorylation in peripheral blood monocytes at 3 mg/kg, po measured after 2 hrs relative to vehicle-treated control; assay type: functional; summary of the method: as §2
[23] = target: T3, Voltage-gated inwardly rectifying potassium channel KCNH2 (Homo sapiens, UniProt Q12809); experiment: Inhibition of human ERG by binding assay
T3 sequence (Q12809 whole entry): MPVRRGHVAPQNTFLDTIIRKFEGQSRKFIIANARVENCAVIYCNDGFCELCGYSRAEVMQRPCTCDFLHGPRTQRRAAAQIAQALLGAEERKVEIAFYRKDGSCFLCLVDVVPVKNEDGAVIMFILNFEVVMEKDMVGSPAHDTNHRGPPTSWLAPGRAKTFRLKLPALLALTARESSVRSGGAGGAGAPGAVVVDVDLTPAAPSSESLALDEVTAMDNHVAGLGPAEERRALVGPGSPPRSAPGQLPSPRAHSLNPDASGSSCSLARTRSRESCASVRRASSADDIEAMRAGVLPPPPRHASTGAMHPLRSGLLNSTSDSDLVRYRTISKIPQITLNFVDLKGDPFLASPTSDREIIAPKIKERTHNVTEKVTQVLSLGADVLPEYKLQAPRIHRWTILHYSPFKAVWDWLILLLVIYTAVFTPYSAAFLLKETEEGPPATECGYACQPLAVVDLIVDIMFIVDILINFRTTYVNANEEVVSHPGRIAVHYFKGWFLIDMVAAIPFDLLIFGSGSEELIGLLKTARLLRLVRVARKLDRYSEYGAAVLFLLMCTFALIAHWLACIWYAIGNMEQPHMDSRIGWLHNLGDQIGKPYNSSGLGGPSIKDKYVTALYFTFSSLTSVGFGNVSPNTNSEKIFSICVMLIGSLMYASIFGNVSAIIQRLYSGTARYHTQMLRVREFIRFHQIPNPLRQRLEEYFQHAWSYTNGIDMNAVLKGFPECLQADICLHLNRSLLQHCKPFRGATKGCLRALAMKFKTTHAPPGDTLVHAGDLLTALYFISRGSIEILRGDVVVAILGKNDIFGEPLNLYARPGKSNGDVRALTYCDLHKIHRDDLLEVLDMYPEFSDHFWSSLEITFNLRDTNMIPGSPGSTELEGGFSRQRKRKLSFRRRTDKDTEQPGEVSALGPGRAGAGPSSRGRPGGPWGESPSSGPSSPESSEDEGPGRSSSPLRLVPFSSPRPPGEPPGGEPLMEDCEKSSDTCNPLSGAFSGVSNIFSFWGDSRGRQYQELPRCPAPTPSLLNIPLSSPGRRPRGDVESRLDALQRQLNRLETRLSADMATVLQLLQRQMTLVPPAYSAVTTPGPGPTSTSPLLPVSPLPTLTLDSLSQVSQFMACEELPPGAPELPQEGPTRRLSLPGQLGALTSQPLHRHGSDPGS

Rattus norvegicus [24] = experiment: In vivo inhibition of Syk in Lewis rat assessed as reduction in antiCD32-antibody-induced SLP76 phosphorylation in peripheral blood monocytes at 3 mg/kg, po measured after 8 hrs relative to vehicle-treated control; assay type: functional; summary of the method: as §2
[25] = Drug uptake in Lewis rat blood at 3 mg/kg, po measured after 2 hrs; assay type: ADME, organism-based; conditions: read-out: Drug uptake; summary of the method: as §2
[26] = target: T3, Voltage-gated inwardly rectifying potassium channel KCNH2; experiment: Inhibition of human ERG by automated patch clamp assay
[27] = Drug uptake in Lewis rat blood at 3 mg/kg, po measured after 4 hrs; assay type: ADME, organism-based; conditions: read-out: Drug uptake; summary of the method: as §2
[28] = Drug uptake in Lewis rat blood at 3 mg/kg, po measured after 24 hrs; assay type: ADME, organism-based; conditions: read-out: Drug uptake; summary of the method: as §2
[29] = Toxicity in micronucleus (unknown origin) by micronucleus test
[30] = Ratio of drug level in liver to blood in rat at 1 mg/kg, iv; assay type: ADME, organism-based
Summary of the method: (§4)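 Rats received a single 1 mg/kg iv dose. Compound levels were then measured in blood, liver and kidney and expressed as ng/g of matrix. The ratio is tissue level over blood level.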

[31] = target: T3, Voltage-gated inwardly rectifying potassium channel KCNH2; experiment: Inhibition of human ERG at 30 uM by manual patch clamp assay
[32] = Ratio of drug level in kidney to blood in rat at 1 mg/kg, iv; assay type: ADME, organism-based; summary of the method: as §4

SMILES	Cmax/dose (Rattus norvegicus [1]) [nM]	MRT [2] [min]	IC50 [3] [nM]	IC50 [4] [nM]	IC50 [5] [nM]	Vd [6] [L/kg]	Drug metabolism (Liver microsome [7])	IC50 (Aurora kinase A) [nM]	Drug metabolism (Liver microsome [9])	Drug metabolism (Liver microsome [10])	Drug metabolism (Liver microsome [11])	Drug metabolism (Liver microsome [12])	bioavailability [15] [%]	Drug metabolism (Liver microsome [16])	clearance [17] [mL/min/kg]	further results
C[C@@H](Oc1cc(-c2cnn(C(F)F)c2)cc2nscc12)[C@H]1CNC(=O)C1	263	156	57	340	1020	–	–	–	–	–	–	–	–	–	–	–
C[C@@H](Oc1cc(-c2cnn(C)c2)cc2nscc12)[C@H]1CNC(=O)C1	94	54	46	161	298	2.4	metabolite_detected	576	metabolite_detected	metabolite_detected	metabolite_detected	metabolite_detected	30	metabolite_detected	45	AUC/dose (Rattus norvegicus [8]): 1056 nM.hr/(mg/kg); fraction unbound [13]: 0.2; solubility [14]: > 1000 µM; half-life [18]: 34 min
C[C@@H](Oc1cc(-c2cnn(C)c2)cc2ncsc12)[C@H]1CNC(=O)C1	–	–	33	89	186	–	–	–	–	–	–	–	–	–	–	–
C[C@@H](Oc1nc(-c2cnn(C)c2)cc2ncsc12)[C@H]1CNC(=O)C1	103	42	26	284	538	–	–	–	–	–	–	–	–	–	–	–
COc1ccc(-c2cc3ncsc3c(O[C@H](C)[C@H]3CNC(=O)C3)n2)cc1OC	178	24	5	132	517	1.2	metabolite_detected	≤ 100	metabolite_detected	metabolite_detected	metabolite_detected	metabolite_detected	35	metabolite_detected	53	AUC/dose (Rattus norvegicus [8]): 858 nM.hr/(mg/kg)
CN(C)c1ccc(-c2cc3ncccc3c(NCCCN)n2)cc1	–	–	–	–	–	–	metabolite_detected	–	metabolite_detected	metabolite_detected	metabolite_detected	metabolite_detected	–	metabolite_detected	–	–
C[C@@H](Oc1nc(-c2cnn(C(F)F)c2)cc2ncsc12)[C@H]1CNC(=O)O1	917	360	38	284	522	1.3	metabolite_detected	57	metabolite_detected	metabolite_detected	metabolite_detected	metabolite_detected	88	metabolite_detected	4	concentration at 8 h [19]: 827 nM; Drug uptake (Liver): 2134 ng/g; Activity (Salmonella typhimurium): Non-toxic; IC50 (Aurora kinase B): 110 nM; Drug uptake (Blood): 1014 ng/g; inhibition (Rattus norvegicus [20]): inactive; Drug uptake (Kidney): 1433 ng/g; inhibition in vivo at 3 mg/kg (Rattus norvegicus [21]): 79%; inhibition in vivo at 3 mg/kg (Rattus norvegicus [22]): 78%; IC50 [23]: > 30000 nM; inhibition in vivo at 3 mg/kg (Rattus norvegicus [24]): 60%; concentration at 2 h [25]: 1930 nM; IC50 [26]: > 30000 nM; concentration at 4 h [27]: 1340 nM; concentration at 24 h [28]: 40 nM; Activity [29]: Toxic
C[C@@H](Oc1nc(-c2cnn(C)c2)cc2nscc12)[C@H]1CNC(=O)C1	109	30	40	247	290	2.4	metabolite_detected	800	metabolite_detected	metabolite_detected	metabolite_detected	metabolite_detected	27	metabolite_detected	86	AUC/dose (Rattus norvegicus [8]): 577 nM.hr/(mg/kg); fraction unbound [13]: 0.2; solubility [14]: > 1000 µM; half-life [18]: 34 min
C[C@@H](Oc1cc(-c2cnn(C(F)F)c2)cc2nscc12)[C@H]1CNC(=O)O1	614	168	16	328	197	–	–	–	–	–	–	–	–	–	–	–
C[C@@H](Oc1cc(-c2cnn(C)c2)cc2nscc12)[C@H]1CNC(=O)O1	477	120	–	–	–	1.5	metabolite_detected	≤ 100	metabolite_detected	metabolite_detected	metabolite_detected	metabolite_detected	100	metabolite_detected	12	–
C[C@@H](Oc1cc(-c2cnn(C(F)F)c2)cc2ncsc12)[C@H]1CNC(=O)O1	803	282	9	107	230	–	–	–	–	–	–	–	–	–	–	–
NC(=O)c1nnc(N[C@@H]2CCCC[C@@H]2N)nc1Nc1cccc2cc[nH]c12	80	–	–	–	–	–	–	–	–	–	–	–	–	–	–	Drug uptake (Liver): 9175 ng/g; Drug uptake (Blood): 41 ng/g; Drug uptake (Kidney): 3866 ng/g; Kp [30]: 100; IC50 [26]: 28000 nM; inhibition (INH) [31]: Not Active; Kp [32]: 100
